Published values of several laboratories.
Each line is one published result; the experiments were not run side by side.
Target: Serine/threonine-protein kinase mTOR (MTOR, Homo sapiens, UniProt P42345)

Compound | observed | mode | method | concentration | quantity | result
CCN(CC)c1ccc(C2=NNC(=O)CC2C)cc1[N+](=O)[O-] (centres unmarked) | enzyme activity | inhibitor |  | 10 µM | remaining activity | 110%
COc1ccc2c(c1)O[C@@H](c1ccc(OC)c(OC)c1)C[C@H]2NC(=O)C1(c2ccc3c(c2)OC(F)(F)O3)CC1 | cell-free assay |  | competition with immobilised ligand | 1 µM | remaining binding | 100%
Cc1cnc(NC2CCOCC2)nc1-n1cnc(C(=O)NC(CN)c2cc(F)cc(Cl)c2)c1 (centres unmarked) | enzyme activity | inhibitor | radiometric | 1 µM | remaining activity | 82%
CCCOc1ccc(OC)c(F)c1C(=O)c1ccc(C(=O)N[C@@H]2CNC[C@H]2NC(=O)c2ccc3[nH]ncc3c2)cc1 | enzyme activity | inhibitor |  | 10 µM | remaining activity | 86%
CNC(=O)Nc1ccc2c(c1)[C@@]1(CC2)OC(=O)N(CC(=O)N(Cc2ccc(F)cc2)[C@@H](C)C(F)(F)F)C1=O | cell-free assay |  | competition with immobilised ligand | 1 µM | remaining binding | 100%
CNCc1ccc(-c2cc(-c3nc(-c4ccc(S(=O)(=O)C(C)C)cc4)cnc3N)on2)cc1 | enzyme activity | inhibitor |  | 2 µM | inhibition | 37%
Cc1ccc(NC(=O)c2ccc(C)c(C(F)(F)F)c2)cc1C#Cc1nn(C2CCC(O)CC2)c2ncnc(N)c12 (centres unmarked) | cell-free assay | inhibitor |  | 10 µM | remaining signal | 101%
CN(c1nccc(-c2cnn3ncccc23)n1)C1CC1 | cell-free assay |  |  | 1 µM | remaining signal | 100%
CC(C)(C)c1nc2c(s1)c1nc(N)ncc1c1ccc(NS(=O)(=O)c3c(F)cccc3F)c(F)c12 | enzyme activity | inhibitor | radiometric | 1 µM | remaining activity | 103%
Cc1cc(NC(=O)c2cccc3cc(-c4cccc5[nH]nc(N)c45)ccc23)ccc1F | enzyme activity | inhibitor |  | 0.1 µM | activity vs control | 92%
COc1cc(Cl)c(C(=O)N[C@@H](CN[C@H]2CC[C@@H](N)CC2)Cc2ccc(C#N)cc2)cc1-c1ccc(CN[C@H](C)c2ccc(C)cc2)o1 | enzyme activity | inhibitor |  | 1 µM | remaining activity | 98%
CS(=O)(=O)NCC[C@H](NC(=O)c1cncc2c1cnn2-c1ccc(F)cc1)c1ccnc(S(C)(=O)=O)c1 | cell-free assay |  | competition with immobilised ligand | 1 µM | remaining binding | 88%
COc1cc2ncnc(Nc3ccc(Oc4ccccc4)c(C)c3C)c2cc1OC | enzyme activity | inhibitor |  | 1 µM | inhibition | 0%
CN([C@@H]1CCc2c(CC(=O)O)c3ccccc3n2C1)S(=O)(=O)c1ccc(F)cc1 | cell-free assay |  | competition with immobilised ligand | 1 µM | remaining binding | 100%
CC(C)CCn1c(SCC(=O)Nc2ccccc2C(F)(F)F)nc2nccnc2c1=O | enzyme activity | inhibitor |  | 10 µM | inhibition | < 20%
CCc1ccccc1C(=O)Nc1n[nH]c2c(C)c(F)c(C3C(C#N)=C(C)N(C)C(C)=C3C#N)cc12 | cell-free assay |  | competition with immobilised ligand | 1 µM | remaining binding | 100%
O=C(CSc1nc2nccnc2c(=O)n1CCc1ccccc1)Nc1nccs1 | enzyme activity | inhibitor |  | 10 µM | inhibition | 4%
